Compound activity as filed in PubChem.
SUMO Mot1 rescue – yeast Mot1-301 growth rescue at high temperature, primary screen, SUMOylation pathway inhibitor project, S. cerevisiae, ATP luminescence, 38.5C; 320,000 compounds, 1% hits; S. cerevisiae Mot1-301 growth rescue; percent above DMSO median, 100 means doubled; AID 2716, 2010; growth rescue, % at 18.8 µM;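 active = every valid replicate shows activation above 250% relative to neutral control wells; inactive = the rest, any valid replicate at or below 250%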
Statin myotox sup – suppressors of statin myotoxicity in C2C12 myotubes, primary screen, cell-based, single point, plate reader. rescue of ATP level, % at 7.49 µM. C2C12 myotubes + simvastatin, ATP luminescence, 48 h; scaled: DMSO 0, geranylgeraniol control 100. 330,000 compounds, 0.78% hits;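 active = mean ATP rescue above about 67%, or every replicate alone reaching that limit, limit read from the data, passing the limit was not always enough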;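 also: myotubes were challenged with 10 µM simvastatin during compound exposure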
Cneo AK release – Cryptococcus neoformans cell lysis inducers, primary screen, AK release luminescence, single concentration; C. neoformans lysis, adenylate kinase release luminescence, 4 h; normalised: neutral wells 0, clomiphene wells 100; lysis activity, % at 15 µM; 360,000 compounds, 0.2% hits; AID 651654, 2012;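 active = mean lysis activity across replicates of at least 80%, whatever share of replicates individually reach that level; inactive = mean lysis activity below 80%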
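Signal: Adenylate kinase release luminescence | Assay system: Log-phase Cryptococcus neoformans yeast cells | Input: Cells at 5 × 10^6 per mL | Buffer or medium: Fresh YPD growth medium | Compound: Single dose | Schedule: Static 4 h at 37 °C with compound, 1 h detection | Controls: Clomiphene | Read-out: Luminescence rise reflecting yeast cell lysis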
Large screens that a line does not name were inactive. The list is not random: actives were taken first. Their share in the collection is about 1.5%.

O=C1C[C@@H]2c3c(cccc3CN1Cc1ccccc1Cl)C[C@@H](O)[C@H]2O	none (no result: SUMO Mot1 rescue)
CO[C@H]1CN(C)C(=O)c2ccc(NC(C)=O)cc2OC[C@@H](C)N(Cc2ccccc2C(=O)O)C[C@@H]1C	none (no result: SUMO Mot1 rescue)
CCC(=O)N1C[C@H](C)[C@@H](OC)CN(C)C(=O)c2ccc(NC(=O)Nc3ccc(Cl)cc3)cc2OC[C@H]1C	none (no result: SUMO Mot1 rescue)
O=C(Nc1cccc(F)c1)N[C@H]1CC[C@@H](CCNS(=O)(=O)c2cccc(Cl)c2)O[C@@H]1CO	Cneo AK release 106 (no result: SUMO Mot1 rescue)
Cc1cc(N2CCN(C)CC2)nc2ccc(NC(=S)N3CCN(c4ccc(F)cc4)CC3)cc12	none
CC1(Cc2ccccc2OC(F)(F)F)C(=O)Nc2ccc(S(=O)(=O)NC3CCCCC3)cc21 (centres undefined)	Statin myotox sup 132 (no result: SUMO Mot1 rescue)
COc1nc(OC)nc(N2CCC(C(=O)NC3CC3)CC2)n1	none (no result: Statin myotox sup, Cneo AK release)
COc1ccc(NC(=O)Nc2ccc3c(c2)C(=O)N([C@@H](C)CO)C[C@H](C)[C@H](CN(C)C(=O)Nc2ccc(OC)cc2)OCCCC[C@H](C)O3)cc1	none (no result: SUMO Mot1 rescue, Statin myotox sup)
CNC(=O)C[C@@H]1CC[C@H]2[C@@H](COC[C@H](O)CN2C(=O)Nc2ccc3c(c2)OCO3)O1	Cneo AK release 89 (no result: SUMO Mot1 rescue)
C[C@H](CO)N1C[C@H](C)[C@H](CN(C)S(C)(=O)=O)Oc2ccc(NS(=O)(=O)c3ccc(Cl)cc3)cc2CC1=O	none (no result: SUMO Mot1 rescue)
CSc1cccc(CN2CCCC(CO)(Cc3cccc(Cl)c3)C2)c1 (centres undefined)	none (no result: Statin myotox sup)
C[C@H]1CN([C@@H](C)CO)C(=O)c2cccc(NC(=O)Nc3ccc4c(c3)OCO4)c2O[C@H]1CN(C)C(=O)Nc1cccc2ccccc12	none (no result: SUMO Mot1 rescue)
C/C=C/c1ccc2c(c1)O[C@H](CN(C)Cc1ccc(C(=O)O)cc1)[C@H](C)CN([C@@H](C)CO)S2(=O)=O	none (no result: SUMO Mot1 rescue)
CCCN(C)C[C@H]1Oc2cc(C3=CCCC3)ccc2S(=O)(=O)N([C@H](C)CO)C[C@@H]1C	none (no result: SUMO Mot1 rescue, Cneo AK release)
NC(=O)c1cc(-c2ccccc2)nc(N2CCOCC2)n1	Statin myotox sup 86
C[C@@H]1CN([C@@H](C)CO)C(=O)c2cc(NC(=O)CCN3CCOCC3)ccc2O[C@@H]1CN(C)Cc1ccc(C(=O)O)cc1	Cneo AK release 95.2 (no result: SUMO Mot1 rescue)
O=C(c1cc(Br)ccc1Cl)N1CCN(c2ccccn2)CC1	Cneo AK release 135
CC(C)CC#Cc1ccc2c(c1)O[C@@H](CN(C)C(=O)c1cnccn1)[C@@H](C)CN([C@H](C)CO)S2(=O)=O	none (no result: SUMO Mot1 rescue)
COCC#Cc1cnc2c(c1)C(=O)N([C@H](C)CO)C[C@H](C)[C@@H](CN(C)Cc1ccc(F)cc1)O2	none (no result: SUMO Mot1 rescue)
O=S(=O)(Cc1ccccc1)NCC[C@@H]1CC[C@@H](NS(=O)(=O)c2ccc(F)cc2)[C@H](CO)O1	none (no result: SUMO Mot1 rescue, Cneo AK release)
Cc1nc2sc3c(c2c(=O)[nH]1)CCC3	none
CCC(=O)N1[C@H](CN(C)C(C)=O)[C@@H](c2ccc(C3=CCCCC3)cc2)[C@@H]1CO	Cneo AK release 110.9 (no result: SUMO Mot1 rescue)
C[C@H](CO)N1C[C@H](C)[C@H](CN(C)Cc2ccncc2)OCCCC[C@H](C)Oc2ccc(NC(=O)c3ccncc3)cc2C1=O	none (no result: SUMO Mot1 rescue, Statin myotox sup)
O=C(NNC(=O)c1ccncc1)Nc1cccc([N+](=O)[O-])c1	SUMO Mot1 rescue 430 (no result: Statin myotox sup, Cneo AK release)
Cc1ccc(-c2ccc3c(c2)O[C@@H](CN(C)Cc2ccc(F)cc2)[C@H](C)CN([C@@H](C)CO)S3(=O)=O)cc1	none (no result: SUMO Mot1 rescue)
COc1ccc(S(=O)(=O)Nc2ccc3c(c2)C(=O)N([C@@H](C)CO)C[C@@H](C)[C@H](CN(C)C(=O)Nc2ccccc2)O3)cc1	none (no result: SUMO Mot1 rescue)
CCCC1(CCC)NC(=O)N(CC(=O)N2CCN(C(=O)c3ccco3)CC2)C1=O	Statin myotox sup 98
CC=Cc1ccc2n(c1=O)C[C@H]1[C@H](CO)[C@@H](C(=O)N3CCOCC3)N(CC3CC3)[C@@H]21 (mixture of isomers)	Cneo AK release 84.0 (no result: SUMO Mot1 rescue)
C[C@H]1CN([C@@H](C)CO)C(=O)c2cccc(NS(=O)(=O)c3ccc(Cl)cc3)c2O[C@@H]1CN(C)Cc1ccncc1	none (no result: SUMO Mot1 rescue)
C[C@H](CO)N1C[C@H](C)[C@@H](CN(C)S(=O)(=O)c2cccs2)Oc2ccc(NS(=O)(=O)c3cn(C)cn3)cc2CC1=O	none (no result: SUMO Mot1 rescue)
COc1ccc(S(=O)(=O)N[C@H]2C=C[C@@H](CC(=O)NCCc3ccncc3)O[C@H]2CO)cc1	none (no result: SUMO Mot1 rescue)
CCCCCCCCCC(=O)NNC(=O)c1c(O)c2ccccc2n(CCC)c1=O	none (no result: Statin myotox sup, Cneo AK release)
CC(=O)Nc1ccc(C(=O)Nc2nc(-c3ccccn3)cs2)cc1	none (no result: Statin myotox sup, Cneo AK release)
C[C@H](CO)N1C[C@H](C)[C@@H](CN(C)Cc2ccc(Cl)c(Cl)c2)Oc2ccc(NC(=O)Cc3ccccc3)cc2CC1=O	Statin myotox sup 86 (no result: SUMO Mot1 rescue)
C[C@@H]1CN([C@@H](C)CO)C(=O)c2cccc(N(C)C)c2O[C@H]1CN(C)C(=O)Nc1ccc2c(c1)OCO2	none (no result: SUMO Mot1 rescue)
CC1(C)CNC(=O)c2sc(NC(=O)CN3CCOCC3)nc2C1	Statin myotox sup 108
CCCC(=O)Nc1ccc2c(c1)OC[C@H](C)N(CC1CCCC1)C[C@H](C)[C@@H](OC)CN(C)C2=O	none (no result: SUMO Mot1 rescue)
Cc1ccc(S(=O)(=O)Nc2ccc3c(c2)CC(=O)N([C@@H](C)CO)C[C@@H](C)[C@H](CN(C)Cc2ccc(Cl)c(Cl)c2)O3)cc1	Statin myotox sup 73.9 (no result: SUMO Mot1 rescue)
O=C(NCc1ccco1)c1ccc(F)c(S(=O)(=O)N2CCCCC2)c1	none (no result: Statin myotox sup, Cneo AK release)
Cc1ccc(S(=O)(=O)N(C)C[C@H]2OCCCC[C@@H](C)Oc3ccc(NC(=O)CCC(F)(F)F)cc3C(=O)N([C@H](C)CO)C[C@H]2C)cc1	none (no result: SUMO Mot1 rescue, Statin myotox sup)
CN(C)C(=O)c1ccc(-c2ccc3c(c2)[C@@H]2[C@@H](CCN2Cc2cncnc2)[C@@H](CO)N3)cc1	none (no result: SUMO Mot1 rescue)
COCC(=O)Nc1ccc2c(c1)C(=O)N(C)C[C@H](OC)[C@H](C)CN(C(=O)C1CCCC1)[C@H](C)CO2	none (no result: SUMO Mot1 rescue)
O=C(COc1ccccc1)N1CCN(c2nnc(-c3ccccc3)c3ccccc23)CC1	Statin myotox sup 79.2
Clc1ccccc1-c1ccc2ncnc(NCc3ccc4c(c3)OCO4)c2c1	SUMO Mot1 rescue 628.5
CC(=O)Nc1ccc2c(c1)C(=O)N(C)[C@@H]1CC[C@H](CC(=O)NCC3CC3)O[C@H]1CO2	none (no result: SUMO Mot1 rescue)
COc1ccc(NC(=O)Nc2ccc3c(c2)C(=O)N([C@H](C)CO)C[C@H](C)[C@@H](CN(C)Cc2ccc(C(F)(F)F)cc2)OCCCC[C@H](C)O3)cc1	none (no result: SUMO Mot1 rescue)
Cn1ncc(Cl)c1C(=O)Nc1cccc(Cl)c1	none
CCOC(=O)c1cc2cc(CC(=O)c3ccc(OCC)cc3O)ccc2o1	Statin myotox sup 97
Oc1[nH]c2ccccc2c1C=NCC1CCCO1 (centres undefined)	Statin myotox sup 121
COc1ccc(S(=O)(=O)N2C[C@@H](O)COC[C@H]3O[C@H](CC(=O)NCCCN4CCOCC4)CC[C@@H]32)cc1	none (no result: SUMO Mot1 rescue)
